From PubChem
KCNQ1 act = potentiators or activators of human KCNQ1 potassium channel | P51787 | CHO-K1 KCNQ1, thallium flux FluxOR fluorescence; stronger effect = higher value | B-score at 10 µM | 0.35% of 310,000 active | AID 2648;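 active = fluorescence ratio B-score, a plate-corrected score, at least three library SD, with initial intensity B-score within 5 SD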
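Assay system: CHO-K1 cells stably expressing KCNQ1. Medium: assay buffer for compound exposure, DMSO matched across wells. Timing: 37 °C overnight plating, 90-min dark dye load, 20-min compound pretreatment. Signal: kinetic FluxOR fluorescence, 10 s baseline plus 110 s post-stimulus.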
SUMO Mot1 rescue = SUMOylation pathway inhibition by Mot1-301 growth rescue; S. cerevisiae Mot1-301 growth rescue, ATP luminescence, 38.5C; percent above DMSO median, 100 means doubled; growth rescue, % at 18.8 µM; 1% of 320,000 active; AID 2716;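 active = every valid replicate shows activation above 250% relative to neutral control wells; inactive = the rest, any valid replicate at or below 250%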;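 note: OY570 slx delta 5 strain wells were the positive control but not used for scaling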
AI-2 QS modul = modulates the Vibrio harveyi AI-2 quorum sensing system | Vibrio harveyi JMH597 AI-2 luminescence/OD600 ratio, 9 h; stronger effect = lower value; strain lacks LuxN and CqsS sensors; 0 = neutral-control median | activity change, % at 7.5 µM | 0.4% of 300,000 active | AID 2094; in the data active = activity change below about -75%, passing the limit was not always enough; inconclusive = no clear call, values can overlap the other calls;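 note: luminescence divided by OD600 gain over 9 h not by final OD600 alone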
KCC2 mod = KCC2 (human) Cl- transport modulation; 2.2% of 190,000 active; Q9H2X9; AID 1456; KCC2 cells, thallium flux FluoZin-2 fluorescence; B-score of Tl+ flux slope (higher = more flux/activation; lower = inhibition) at 10 µM;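 active = thallium flux slope and its plate-corrected score both differing from the plate sample mean at a set confidence after two filtering rounds, in either direction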;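 note: slope of fluorescence scaled to starting intensity during 10 to 20 s after thallium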
hERG protect = compounds protecting human hERG from proarrhythmic drug block; Q12809; CHO-hERG, FluxOR thallium flux, dofetilide IC70 present; activation (rescue from dofetilide block), less the hit threshold, % at 10 µM; 0.51% of 310,000 active; AID 1511;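 active = activation above the mean of controls blocked by dofetilide plus 5 SD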;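 note: thallium influx through hERG after potassium depolarization seen as dye fluorescence rise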
KCNQ1 block = human KCNQ1 channel inhibition; 1.3% of 310,000 active; CHO-K1 KCNQ1, FluxOR thallium flux fluorescence; stronger effect = higher value; B-score at 10 µM; P51787;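 active = compounds whose thallium flux B-score, printed positive for inhibition, exceeds three library SD while starting fluorescence stays within three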;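 note: channel opened by potassium depolarization with thallium stimulus after 20 min compound exposure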
KCC2 secondary = KCC2 (human) modulation, secondary assay | AID 1713 | shares compounds with KCC2 mod | HEK293-KCC2, thallium flux, FluoZin2 fluorescence; stronger effect = higher value | 15% of 3,700 active | normalised thallium flux (F/F0 slope) at 10 µM;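 active = thallium flux slope above the same plate's solvent-only control mean plus 3 SD; inconclusive = the two replicate wells disagree; inactive = no significant difference from solvent-only control wells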
KCC2 bumet counter = bumetanide-insensitive thallium flux in KCC2 cells with ouabain, counter-screen | HEK293-KCC2 + bumetanide/ouabain, thallium flux FluoZin2; stronger effect = higher value | normalized thallium flux at 10 µM | shares compounds with KCC2 mod | 49% of 3,700 active;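 active = thallium entry rate above the same plate's blocked-transporter control wells by more than 3 SD; inconclusive = the two repeat wells disagree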;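 note: raw slope of fluorescence over initial fluorescence between 10 and 20 s after thallium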
KCC2 secondary2 = KCC2 (human) modulation, second secondary assay | normalized thallium flux at 10 µM | shares compounds with KCC2 mod | 23% of 3,700 active | AID 1715 | HEK293-KCC2, thallium flux FluoZin2 fluorescence; actives lie on both sides; F/F0 rise rate, 10–20 s post-thallium;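 active = thallium flux slope more than 3 SD above or below the plate's solvent-only control mean, mostly below; inconclusive = the two repeat wells disagreed; inactive = no significant shift from solvent-only controls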;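 note: raw slope with 0.1% DMSO as baseline and bumetanide as block control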
HEK counter1 = acts in parental HEK cells, KCC2 counter-screen. shares compounds with KCC2 mod. HEK293 parental cells, thallium flux FluoZin2, ouabain; baseline-ratio fluorescence slope, 10–20 s after thallium. thallium flux rate (normalised fluorescence) at 10 µM. 46% of 3,700 active. AID 1716;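 active = thallium flux rate significantly above the same plate's solvent-only control wells, beyond their mean plus 3 SD; inconclusive = the two replicate wells gave conflicting results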
KCC2 retest ouab = confirmation of human KCC2 modulators with ouabain | shares compounds with KCC2 mod | HEK293-KCC2, thallium flux FluoZin2 fluorescence; bidirectional: low = inhibitor, high = activator | raw Tl+ flux slope (below DMSO = inhibition, above = activation) at 10 µM | 48% of 3,700 active | AID 1717;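 active = thallium flux slope beyond 3 SD from same-plate DMSO control mean in most replicates, usually higher, sometimes lower; inconclusive = repeat tests gave conflicting results; inactive = no significant difference from controls in most replicates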;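 note: slope of initial-normalized fluorescence between seconds 10 and 20 after thallium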
HEK293 Tl flux2 = counter-screen for KCC2 modulators: effect in parental HEK293 cells | shares compounds with KCC2 mod | thallium flux FluoZin-2 fluorescence slope | thallium flux slope at 10 µM | 33% of 3,700 active;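 active = thallium flux slope above the same plate's solvent-control mean plus 3 SD in both duplicate wells; inconclusive = duplicate wells that disagreed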;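 note: run without ouabain in cells lacking the KCC2 cotransporter; slope of fluorescence scaled to its starting value between 10 and 20 s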
The depositor's hits bear a star; i = inactive; ? = inconclusive; nt = no result given. Compounds with a hit are over-represented: about 4.2% of the library has one in this group of screens.

SMILES | KCNQ1 act | SUMO Mot1 rescue | AI-2 QS modul | KCC2 mod | hERG protect | KCNQ1 block | KCC2 secondary | KCC2 bumet counter | KCC2 secondary2 | HEK counter1 | KCC2 retest ouab | HEK293 Tl flux2
CC1=Nc2cc([N+](=O)[O-])ccc2NC(C)(C)C1 | i | 21 | 0 | 0.27 | -18 | i | nt | nt | nt | nt | nt | nt
O=C(O)/C=C/c1ccc(S(=O)(=O)NCc2cccnc2)cc1 | i | -14 | 1 | 3.8* | -7 | i | 0.015 | 0.0045 | 0.029 | 0.0072 | 0.016 | 0.011
CC(C)Cn1c(=S)[nH]c2ccccc2c1=O | i | 16 | 3 | 64* | -1 | i | 0.0099* | 0.12* | 0.086* | 0.086* | 0.092* | 0.085*
Cc1ccc(-n2nnnc2CNC(=O)c2ccc(Br)o2)cc1C | i | -6 | 8 | nt | -5 | i | nt | nt | nt | nt | nt | nt
c1ccc(-c2nc(CSc3n[nH]c(-c4cccs4)n3)cs2)cc1 | i | 19 | 14 | -3.8* | -13 | i | 0.0063 | 0.0045 | 0.024* | 0.0067 | 0.016 | 0.01
O=C(NC1CCCCC1)c1sc(=S)n2c1[nH]c(=O)c1ccccc12 | i | -9 | -1 | 8.7* | -11 | i | 0.0081 | 0.033* | 0.041* | 0.025* | 0.035* | 0.027*
Fc1ccc2nc(Nc3ccccc3)sc2c1 | i | nt | -5 | 0.69 | -12 | i | nt | nt | nt | nt | nt | nt
Cc1ccc(C)c(S(=O)(=O)Nc2ccc(O)c3ccccc23)c1 | i | -17 | 15 | nt | -10 | i | nt | nt | nt | nt | nt | nt
CC[C@H](C)[C@H]1O[C@]2(CC[C@@H]1C)C[C@@H]1C[C@@H](CC=C(C)[C@@H](O[C@H]3C[C@H](OC)[C@@H](O[C@H]4C[C@H](OC)[C@@H](O)[C@H](C)O4)[C@H](C)O3)[C@@H](C)C=CC=C3CO[C@@H]4[C@H](O)C(C)=C[C@@H](C(=O)O1)[C@]34O)O2 | nt | 137 | nt | nt | nt | nt | nt | nt | nt | nt | nt | nt
COc1ccc(/[N+]([O-])=C/c2ccoc2)cc1 | nt | -10 | nt | nt | nt | nt | nt | nt | nt | nt | nt | nt
COc1ccccc1OCCn1c(SCC(=O)O)nc2ccccc21 | i | 6 | 23 | nt | -8 | i | nt | nt | nt | nt | nt | nt
COc1ccc(C(=O)NC(=S)N2CC(C)OC(C)C2)cc1OC (configuration not stated) | i | 7 | 7 | 0.43 | -12 | i | nt | nt | nt | nt | nt | nt
O=C(O)Cc1coc(-c2ccc(F)cc2)n1 | i | -2 | 43 | 0.92 | -8 | i | nt | nt | nt | nt | nt | nt
Cc1nc2c(-c3ccccc3)c(C)[nH]n2c(=O)c1Cc1ccccc1 | i | -16 | 8 | 4.9* | -5 | i | 0.0072 | 0.02* | 0.031 | 0.015* | ? | 0.016*
COc1ccc(-c2cc(CCCC(=O)NCCc3ccccc3)no2)cc1 | i | -9 | 18 | -4.3* | -9 | i | 0.009 | 0.0067 | ? | 0.007 | 0.016* | 0.01
O=C(Nc1cccnc1)Nc1cc(Cl)cc(Cl)c1 | i | -4 | 10 | -0.11 | -18 | i | nt | nt | nt | nt | nt | nt
O=C(NCCc1cccnc1)c1cc(COc2ccc(F)cc2Cl)on1 | i | -18 | -31 | nt | -6 | i | nt | nt | nt | nt | nt | nt
CCOC(=O)N1CCN(S(=O)(=O)c2c(C)nc3sccn3c2=O)CC1 | i | -4 | 28 | nt | -8 | i | nt | nt | nt | nt | nt | nt
Cc1cnc(NC(=O)COc2cccc3c2OC(C)(C)C3)s1 | i | 255* | 14 | nt | -7 | i | 0.0085 | 0.0071 | 0.029 | 0.007 | ? | 0.0097
Cc1cc(Cl)ccc1NC(=S)N1CCN(Cc2ccc3c(c2)OCO3)CC1 | i | 14 | 22 | -0.12 | -9 | i | nt | nt | nt | nt | nt | nt
S=C(Nc1ccc2nccnc2c1)N1CCOCC1 | i | -10 | 23 | 1.3 | -6 | i | nt | nt | nt | nt | nt | nt
Cc1ccc(NC(=O)COc2cccc3c2OC(C)(C)C3)c(O)c1 | nt | -1 | nt | nt | nt | nt | nt | nt | nt | nt | nt | nt
O=C(NCc1cccs1)C1CCN(c2nc3ccccc3o2)CC1 | i | -8 | 22 | nt | -9 | i | 0.0076 | 0.0063 | 0.033 | 0.0043 | 0.016* | 0.011
CC(=O)c1c(NC(=O)c2ccccc2)[nH]c(-c2ccccc2)nc1=S | 18* | -2 | 13 | 36* | 15* | i | ? | 0.052* | 0.062* | 0.052* | 0.052* | 0.054*
COc1ccc(Cl)cc1N1C(=NC(=O)C2CCCCC2)SC2CS(=O)(=O)CC21 (configuration not stated) | i | 53 | 19 | nt | -4 | i | nt | nt | nt | nt | nt | nt
SMILES | KCNQ1 act | SUMO Mot1 rescue | AI-2 QS modul | KCC2 mod | hERG protect | KCNQ1 block | KCC2 secondary | KCC2 bumet counter | KCC2 secondary2 | HEK counter1 | KCC2 retest ouab | HEK293 Tl flux2
Cc1oc(-c2cc(F)ccc2F)nc1CN1CCN(c2cnccn2)CC1 | i | 351 | 8 | -5* | -6 | i | 0.011 | 0.006 | 0.03 | 0.0076 | 0.065 | ?
CN1CCN(c2ccc([N+](=O)[O-])cc2NC(=O)c2cccs2)CC1 | i | 11 | 0 | nt | -6 | i | nt | nt | nt | nt | nt | nt
COC(=O)NCC12CC3CC(C1)CC(CNC(=O)OC)(C3)C2 | i | 6 | 22 | 0.12 | -4 | i | 0.0075 | 0.0044 | 0.028 | 0.0071 | 0.019 | 0.0096
CS(=O)(=O)c1ccc(-n2nnc3ccccc32)c([N+](=O)[O-])c1 | i | -1 | 33 | nt | -7 | i | nt | nt | nt | nt | nt | nt
COc1cccc(-c2csc(N3CCN(CC(=O)NNC(=O)c4ccc(Br)cc4)CC3)n2)c1 | i | -10 | 2 | nt | 4 | i | nt | nt | nt | nt | nt | nt
S=C(NCc1ccco1)N/N=C/c1ccccc1Cl | i | 12 | 30 | 7.3* | -2 | i | 0.0089 | 0.018* | 0.031 | 0.0095* | 0.034* | ?
Cc1cccc(C)c1-n1cccc1/C=C1/C(=N)N2C(=NC1=O)SN=C2S(C)(=O)=O | i | 7 | 16 | -4.5* | -26 | i | 0.0074 | 0.0062 | 0.034 | 0.0065 | 0.015* | 0.011
COc1ccc(-n2c(C)cc(C(=O)CSc3nnc(-c4ccoc4C)n3C)c2C)cc1 | i | 8 | 16 | nt | -8 | i | 0.0072 | 0.0064 | 0.033 | ? | 0.02 | 0.01
CC(C)(C)c1csc(NNC(=O)c2ccc(Cl)cc2)n1 | i | 38 | 26 | 24* | 1 | i | 0.01 | 0.03* | 0.035 | 0.037* | 0.032* | 0.014*
